High-throughput results (PubChem BioAssay)
Rows were chosen to be rich in hits. Some 5.8% of all compounds tested hit in one or more screens of this group.
GASC1 inh: blocks human GASC-1 (KDM4C) demethylase activity | Q9H3R0 | GST-KDM4C 2-372, H3K9me3 peptide, LANCE TR-FRET | inhibition, % at 12.5 µM | actives 0.15% (n = 96,000) | AID 720574;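 active means mean replicate inhibition above about 25%, with at least 55% of replicates also reaching it, limit read from the data, passing the limit was not always enough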
Target sequence (Q9H3R0 2-372 limits assumed): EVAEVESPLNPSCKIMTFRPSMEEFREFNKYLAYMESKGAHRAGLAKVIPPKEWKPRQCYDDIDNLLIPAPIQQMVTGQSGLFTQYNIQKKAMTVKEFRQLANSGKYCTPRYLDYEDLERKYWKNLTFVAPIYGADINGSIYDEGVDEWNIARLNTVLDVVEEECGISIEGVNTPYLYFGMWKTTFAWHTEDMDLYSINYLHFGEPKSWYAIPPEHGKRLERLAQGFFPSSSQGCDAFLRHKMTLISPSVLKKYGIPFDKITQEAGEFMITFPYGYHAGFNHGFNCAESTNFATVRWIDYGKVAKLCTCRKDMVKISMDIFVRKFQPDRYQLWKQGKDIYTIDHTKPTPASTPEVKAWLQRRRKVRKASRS
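Test system – GST-tagged GASC-1 (JMJD2C) catalytic fragment, aa 2-372 · Medium – HEPES buffer, pH 7.5, plus ascorbate · Reagent – H3K9me3 peptide with Fe(II)/2OG · Compound – one test concentration per compound · Timing – 30 min reaction, 60 min detection, RT · Technique – TR-FRET with Eu antibody and ULight streptavidin, EDTA stop · Read-out basis – inhibition from TR-FRET ratio decrease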
Pf Dd2 inh: blocks growth of Plasmodium falciparum Dd2 parasites; actives 2.3% (n = 94,000); P. falciparum Dd2 growth, SYBR Green, 72 h; stronger effect = lower value; activity change, % at 10 µM; AID 1159554; in the data active means activity change below about -80%
IDH1 R132H inh: IDH1 R132H (human) inhibition. IDH1 R132H reductase, diaphorase/resazurin fluorescence, 60 min. inhibition, % at 10 µM. actives 0.18% (n = 70,000); in the data active means inhibition above about 34%
Tcruzi prolif: T. cruzi proliferation inhibition. T. cruzi beta-gal in NIH3T3, GalScreen luminescence, 90 h. inhibition, % at 8.34 µM. actives 5.9% (n = 77,000). AID 624255;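 active means mean inhibition above about 93%, with at least 55% of replicates each passing it, limit read from the data, passing the limit was not always enough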
A number is an active result; ! = a repeat was not active.

`N#C[C@@H]1[C@@H](c2ccc(C#CC3CCCCC3)cc2)[C@H](CO)N1C(=O)Nc1ccc(F)cc1` gave GASC1 inh inactive and Pf Dd2 inh -86.
Screening CC(C)Oc1cccc(-c2cc(C(=O)NCc3ccco3)c3ccccc3n2)c1 returned IDH1 R132H inh inactive.
Screening C[C@@H]1CN([C@@H](C)CO)C(=O)c2cccc(NC(=O)C3CCOCC3)c2O[C@H]1CN(C)Cc1ccc(-c2ccccc2)cc1 returned GASC1 inh inactive, Pf Dd2 inh -84 and Tcruzi prolif inactive.
For C[C@@H]1CN([C@@H](C)CO)C(=O)c2cc(NC(=O)Nc3cccc4ccccc34)ccc2O[C@@H](C)CCCCO[C@@H]1CN(C)C(=O)C1CCCCC1 the results were GASC1 inh inactive, Pf Dd2 inh -88.1 and Tcruzi prolif inactive.
Screening CC(C)C#Cc1ccc2c(c1)O[C@H](CN(C)Cc1ccncc1)[C@H](C)CN([C@@H](C)CO)S2(=O)=O returned GASC1 inh inactive, Pf Dd2 inh inactive, IDH1 R132H inh inactive and Tcruzi prolif 104.8.
Screening C[C@@H]1CCCCO[C@@H](CN(C)Cc2ccc3c(c2)OCO3)[C@@H](C)CN([C@H](C)CO)C(=O)c2cc(NC(=O)Nc3cccc4ccccc34)ccc2O1 returned GASC1 inh inactive, Pf Dd2 inh inactive and Tcruzi prolif inactive.
For COc1ccc2c3c(n(C)c2c1)[C@@H](CO)N(Cc1ccncc1)CC31CCN(C(=O)C2CC2)CC1 the results were Pf Dd2 inh inactive.
For CC(C)NC(=O)Nc1ccc2c(c1)C(=O)N([C@@H](C)CO)C[C@H](C)[C@H](CN(C)S(=O)(=O)c1ccc(Cl)cc1)OCCCC[C@@H](C)O2 the results were GASC1 inh inactive, Pf Dd2 inh -83, IDH1 R132H inh inactive and Tcruzi prolif inactive.
`C[C@@H]1CCCCO[C@H](CN(C)C(=O)Nc2cccc3ccccc23)[C@@H](C)CN([C@@H](C)CO)C(=O)c2cc(NC(=O)Nc3ccc(C(F)(F)F)cc3)ccc2O1` gave GASC1 inh inactive, Pf Dd2 inh -80.7, IDH1 R132H inh inactive and Tcruzi prolif inactive.
Screening CC(C)CC#Cc1ccc2c(c1)O[C@H](CN(C)C(=O)C1CC1)[C@H](C)CN([C@H](C)CO)S2(=O)=O returned GASC1 inh inactive, Pf Dd2 inh inactive and Tcruzi prolif inactive.
Screening COC(=O)C(O)(c1ccc(NC(=S)NC(=O)c2ccc(Cl)cc2Cl)c(OC)c1)C(F)(F)F (stereo unspecified) returned IDH1 R132H inh inactive.
For Cc1ccc(NC(=O)CC2NCCNC2=O)cc1C (stereo unspecified) the results were IDH1 R132H inh inactive.
COc1ccc(S(=O)(=O)Nc2ccc3c(c2)CC(=O)N([C@H](C)CO)C[C@H](C)[C@H](CN(C)S(=O)(=O)c2ccc(C)cc2)O3)cc1 was read as GASC1 inh inactive, Pf Dd2 inh -86.3, IDH1 R132H inh inactive and Tcruzi prolif inactive.
Screening C[C@@H]1CN([C@H](C)CO)C(=O)c2cc(C#CCc3ccccc3)cnc2O[C@@H]1CN(C)CC1CC1 returned GASC1 inh inactive, Pf Dd2 inh -81, IDH1 R132H inh inactive and Tcruzi prolif inactive.
C[C@@H]1CN([C@H](C)CO)C(=O)c2ccccc2-c2ccccc2CO[C@@H]1CN(C)Cc1ccc(C(F)(F)F)cc1 was read as GASC1 inh inactive and Pf Dd2 inh -87.0.
C[C@@H]1CN([C@H](C)CO)C(=O)c2cccc(NC(=O)C3CCOCC3)c2O[C@H]1CN(C)Cc1ccc(-c2ccccc2)cc1 was read as GASC1 inh inactive, Pf Dd2 inh -84, IDH1 R132H inh inactive and Tcruzi prolif inactive.
COc1ccc([N+](=O)[O-])cc1N(CC(=O)Nc1cc(Cl)ccc1Cl)S(C)(=O)=O was read as IDH1 R132H inh inactive.
For CC(C)CC#Cc1ccc2c(c1)O[C@@H](CN(C)C(=O)Cc1ccncc1)[C@@H](C)CN([C@H](C)CO)S2(=O)=O the results were GASC1 inh inactive, Pf Dd2 inh inconclusive, IDH1 R132H inh inactive and Tcruzi prolif inactive.
Screening COc1ccccc1-c1ccc2c(c1)O[C@@H](CN(C)C)[C@@H](C)CN([C@@H](C)CO)S2(=O)=O returned GASC1 inh inactive, Pf Dd2 inh inactive, IDH1 R132H inh inactive and Tcruzi prolif inactive.
C[C@@H]1CN([C@@H](C)CO)C(=O)c2cc(NC(=O)Cc3cn(C)c4ccccc34)ccc2O[C@H]1CN(C)S(=O)(=O)c1cccs1 was read as GASC1 inh inactive, Pf Dd2 inh inactive and Tcruzi prolif inactive.
`COc1ccc2c3c(n(C)c2c1)[C@@H](CO)N(CC1CCCCC1)CC31CCN(Cc2nccs2)CC1` gave GASC1 inh inactive and Pf Dd2 inh -90.
`COc1ccc(NC(=O)N(C)C[C@@H]2Oc3ncc(/C=C/c4ccccc4)cc3C(=O)N([C@H](C)CO)C[C@@H]2C)cc1` gave GASC1 inh inactive, Pf Dd2 inh inactive, IDH1 R132H inh inactive and Tcruzi prolif inconclusive.
CC(C)OC(=O)N(C)C[C@H]1OCc2ccccc2-c2c(n(C)c3ccccc23)C(=O)N([C@H](C)CO)C[C@H]1C was read as GASC1 inh inactive, Pf Dd2 inh -83, IDH1 R132H inh inactive and Tcruzi prolif inactive.
CN(C)c1ccc2c(c1)[C@@H]1C[C@H](CC(=O)N3CCc4ccccc4C3)O[C@H](CO)[C@@H]1O2 was read as GASC1 inh inactive, Pf Dd2 inh inactive, IDH1 R132H inh inactive and Tcruzi prolif inactive.
Screening CCCC#Cc1ccc2c(c1)O[C@@H](CN(C)C(=O)NCCC)[C@H](C)CN([C@H](C)CO)S2(=O)=O returned GASC1 inh inactive, Pf Dd2 inh inactive, IDH1 R132H inh inactive and Tcruzi prolif inactive.
Screening COCC#Cc1ccc(CC[C@H]2O[C@H]3CC[C@H](CO)O[C@H]3C[C@H]2n2cc(C3CC3)nn2)cc1 returned Pf Dd2 inh inactive.
Screening C[C@H](CO)N1C[C@H](C)[C@H](CN(C)Cc2ccc(C(F)(F)F)cc2)OCc2ccccc2-c2ccccc2C1=O returned GASC1 inh inactive and Pf Dd2 inh -83.7.
COc1ccc2c3c(n(C)c2c1)[C@H](CO)N(Cc1ccc(F)cc1)CC31CCN(CC2CC2)CC1 was read as GASC1 inh inactive and Pf Dd2 inh -84.
For COc1ccc2c3c([nH]c2c1)[C@H](CO)N(Cc1cccc(F)c1)CC31CN(CC2CC2)C1 the results were GASC1 inh inactive and Pf Dd2 inh -84.5.
For C[C@H](CO)N1C[C@H](C)[C@H](CN(C)Cc2ccc(C(F)(F)F)cc2)OCCCC[C@H](C)Oc2ccc(NC(=O)Nc3ccc(F)cc3)cc2C1=O the results were GASC1 inh inactive, Pf Dd2 inh inactive and Tcruzi prolif inactive.
Screening Cc1ccc(-c2ccc(C3[C@@H]4CN(Cc5cccnc5)C[C@H]3N4)cc2)cc1 (stereo partly specified) returned GASC1 inh inactive and Pf Dd2 inh -91!.
